SMARCA2 act: activators of SMARCA2 function | activation, % at 9.1 µM | MG213 cells, MMTV-luciferase reporter, dexamethasone, overnight | actives 1% (n = 370,000); in the data active = activation above about 7.8%
ASAP1 inh: ASAP1 ArfGAP inhibition | AID 624377 | inhibition, % at 16.5 µM | Q9ULH1 | actives 0.19% (n = 360,000) | ASAP1-stimulated ARF1 GTP hydrolysis, GDP FP detection; in the data active = inhibition above about 25%
esBAF inh: SWI/SNF esBAF complex inhibition | actives 2% (n = 350,000) | reporter increase, % at 12.5 µM | mouse ES cells, Bmi1-luciferase knock-in reporter, 24 h; 100% = twice the neutral-well signal | AID 602393; in the data active = activation above about 40%;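 also: a rise in the Bmi1 reporter signal indicates esBAF inhibition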
ARFGAP1 inh: inhibitors of rat ARFGAP1 | actives 0.26% (n = 360,000) | inhibition, % at 16.5 µM | Arfgap1-stimulated ARF1 GTP hydrolysis, GDP FP detection | Q62848;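 active = inhibition above a per-plate limit, mean inhibition of low control wells plus 3 SD, cut at about 25% in these data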
Target sequence (Q62848 1-136 limits assumed): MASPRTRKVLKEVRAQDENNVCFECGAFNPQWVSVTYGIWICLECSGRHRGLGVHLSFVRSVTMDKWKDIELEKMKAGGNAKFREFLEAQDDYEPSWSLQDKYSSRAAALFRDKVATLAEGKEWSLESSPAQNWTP
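Assay system: Rat Arfgap1 GAP domain (His6, aa 1-136), purified enzyme | Buffer or medium: HEPES 25 mM pH 7.5, NaCl 150 mM, MgCl2, DTT | Schedule: GTP hydrolysis reaction 2 h at 25 °C | Signal: FP of antibody-bound GDP Alexa 633 tracer, ex 620/em 688 nm | Measure: Percent inhibition of Arfgap1-stimulated GTP hydrolysis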
ASAP1 GAP conf: ASAP1 inhibition confirmed | actives 37% (n = 620) | shares compounds with ASAP1 inh | ASAP1-stimulated Arf1 GTPase, GDP fluorescence polarization | inhibition, % at 16.5 µM;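 active = mean inhibition over triplicates exceeds the hit threshold derived for the earlier primary screening run, cut at about 25% in these data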
Numbers stand for hits. Sampled rows, rich in hits. Any-hit rate of the full collection: about 2.6%.

`Cc1ccc(NC(=O)CN2C(=O)S/C(=C\c3cc(Cl)c(OCC(=O)O)c(Cl)c3)C2=O)cc1` gave SMARCA2 act inactive, ASAP1 inh 64.8, esBAF inh inactive, ARFGAP1 inh 37.2 and ASAP1 GAP conf 75.0.
O=c1[nH]c(Nc2ccccc2)cc2cc(Br)ccc12 was read as SMARCA2 act inactive, ASAP1 inh 36.2, esBAF inh inactive, ARFGAP1 inh inactive and ASAP1 GAP conf inactive.
`O=C(NCC[C@@H]1CC[C@@H](NC(=O)c2cnccn2)[C@@H](CO)O1)Nc1ccc(F)cc1` gave esBAF inh inactive.
For C[C@@H]1CN([C@@H](C)CO)C(=O)c2cc(NS(=O)(=O)c3cn(C)cn3)ccc2O[C@@H]1CN(C)Cc1ccc(-c2ccccc2)cc1 the results were esBAF inh inactive.
`CCN1CCN(c2cc(C)c3cc(NC(=O)c4ccc(OC)c(OC)c4)ccc3n2)CC1` gave SMARCA2 act inactive, ASAP1 inh 37.2, esBAF inh inactive, ARFGAP1 inh inactive and ASAP1 GAP conf 49.9.
Screening CCCNC(=O)C[C@H]1CC[C@@H]2[C@H](COC[C@@H](O)CN2C(=O)Nc2ccc3c(c2)OCO3)O1 returned esBAF inh inactive.
Screening CC(=O)c1cccc(Nc2ccc(-c3ccccc3F)nn2)c1 returned SMARCA2 act inactive, ASAP1 inh inactive and ARFGAP1 inh inactive.
COc1cccc(CNC(=O)C[C@H]2C=C[C@H](NC(=O)C3CCOCC3)[C@H](CO)O2)c1 was read as esBAF inh inactive.
`CC(=O)Nc1ccc(N2C(=O)CSC2c2c(F)cccc2Cl)cc1` (stereo not drawn) gave SMARCA2 act inactive, ASAP1 inh 27.1, esBAF inh inactive, ARFGAP1 inh inactive and ASAP1 GAP conf inactive.
Screening COc1ccc(C(C)=O)cc1COC(=O)c1ccc2c(c1)OCCO2 returned SMARCA2 act inactive, ASAP1 inh 28.1, esBAF inh inactive, ARFGAP1 inh inactive and ASAP1 GAP conf inactive.
Screening Cc1cc(OCC(=O)Nc2ccc(N3CCCC3)cc2)cc(C)c1Cl returned SMARCA2 act inactive, ASAP1 inh 24.8, esBAF inh inactive, ARFGAP1 inh inactive and ASAP1 GAP conf inactive.
`C/C(=N\OC(=O)NC(C)C)c1sc(-c2ccc(Cl)cc2)nc1C` gave SMARCA2 act inactive, ASAP1 inh inactive, esBAF inh inactive and ARFGAP1 inh inactive.
For COc1ccc(/C=C2\C(=O)NC(=S)N2C(=O)c2ccc(F)cc2)cc1 the results were SMARCA2 act inactive, ASAP1 inh 24.9, ARFGAP1 inh inactive and ASAP1 GAP conf inactive.
For CCCS(=O)(=O)c1c(S(=O)(=O)CCC)c2cnccn2c1C(=O)c1ccc(Cl)cc1 the results were SMARCA2 act inactive, ASAP1 inh 27.1, ARFGAP1 inh inactive and ASAP1 GAP conf inactive.
Screening C=CCN=C1NC(c2ccc(F)cc2)C(C(=O)OC)=C(C)N1Cc1ccccc1C(F)(F)F (stereo not drawn) returned SMARCA2 act inactive, ASAP1 inh 24.7, ARFGAP1 inh inactive and ASAP1 GAP conf inactive.
Screening CC(=O)c1ccc(NC(=O)CSc2nccn2C)cc1 returned SMARCA2 act inactive, ASAP1 inh inactive and ARFGAP1 inh inactive.
Screening COc1cc(/C=C2/SC(N)=NC2=O)ccc1Oc1ccc([N+](=O)[O-])cc1[N+](=O)[O-] returned SMARCA2 act inactive, ASAP1 inh 29.3, ARFGAP1 inh inactive and ASAP1 GAP conf 49.4.
For CC(=O)Nc1ccc(N2C(=O)CSC2c2ccc(F)cc2)cc1 (stereo not drawn) the results were SMARCA2 act inactive, ASAP1 inh inactive and ARFGAP1 inh inactive.
For Cc1ccc2nc(SCC(=O)Nc3ccc(F)cc3F)[nH]c2c1 the results were SMARCA2 act inactive, ASAP1 inh 27.4, esBAF inh inactive, ARFGAP1 inh inactive and ASAP1 GAP conf inactive.
`COCC(=O)Nc1ccc2c(c1)[C@@H]1C[C@@H](CC(=O)O)O[C@@H](CO)[C@@H]1O2` gave esBAF inh inactive.
N#Cc1c(N2CCCC2)nc(N)c2c(N)nc(N3CCCC3)cc12 was read as SMARCA2 act inactive, ASAP1 inh 26.6, esBAF inh 69.1, ARFGAP1 inh inactive and ASAP1 GAP conf inactive.
Screening Cc1noc(C)c1NC(=O)NCC[C@@H]1CC[C@@H](NC(=O)c2ccccc2)[C@H](CO)O1 returned esBAF inh inactive.
